The source made the active and inactive calls. The calls are words filed in the database; no cut-off is given here.
Assays:
[1] = system: Hep 3B2; assay: Cytotoxicity against human Hep3B cells after 72 hrs by SRB assay; type: functional, cell-based; settings: Homo sapiens, Hep3B, 72 h; read-out: IC50
Summary of the method: (§1)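 SRB assay. Cells plated per well (HCT116 3000; Huh7, Hep3B, HepG2, MCF-7 2000; Mahlavu, FOCUS, SNU475 1000) and grown 24 h. Compounds came from 20 mM DMSO stocks and were tested in triplicate, 40 to 2,5 (or 2,5 to 0,03) per printed range, for 72 h. Cells fixed in 10% TCA, stained with 0.4% SRB, dye dissolved in 10 mM Tris, A515 read. IC50 derived after DMSO normalization.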

[2] = system: Huh-7; assay: Induction of apoptosis in human HuH7 cells assessed as early apoptotic cells at 1 uM after 24 hrs by Annexin V-FITC/propidium iodide staining-based flow cytometric analysis (reference value: 0.17%); type: functional
[3] = system: Huh-7; assay: Cell cycle arrest in human HuH7 cells assessed as accumulation of cells at G2/M phase at 1 uM after 48 hrs by propidium iodide staining-based flow cytometric analysis (reference value: 33.5%); type: functional
[4] = system: Huh-7; assay: Induction of apoptosis in human HuH7 cells assessed as viable cells at 1 uM after 72 hrs by Annexin V-FITC/propidium iodide staining-based flow cytometric analysis (reference value: 97.20%); type: functional; settings: Huh-7, 72 h, read-out: Activity
[5] = system: Huh-7; assay: Down-regulation of cyclin E protein expression in human HuH7 cells at 1 uM after 24 to 72 hrs by Western blot analysis; type: functional, cell-based
[6] = system: Huh-7; assay: Cell cycle arrest in human HuH7 cells assessed as accumulation of cells at G2/M phase at 1 uM after 72 hrs by propidium iodide staining-based flow cytometric analysis (reference value: 28.2%); type: functional
[7] = system: Mahlavu; assay: Induction of apoptosis in human Mahlavu cells assessed as apoptotic body formation at 1 uM by Hoechst staining-based assay; type: functional, cell-based
[8] = system: Mahlavu; assay: Cytotoxicity against human Mahlavu cells after 72 hrs by SRB assay; type: functional, cell-based; settings: Homo sapiens, Mahlavu, 72 h; read-out: IC50; summary of the method: as §1
[9] = system: Huh-7; assay: Cell cycle arrest in human HuH7 cells assessed as accumulation of cells at G1 phase at 1 uM after 72 hrs by propidium iodide staining-based flow cytometric analysis (reference value: 51.6%); type: functional
[10] = system: Mahlavu; assay: Induction of apoptosis in human Mahlavu cells assessed as early apoptotic cells at 1 uM after 24 hrs by Annexin V-FITC/propidium iodide staining-based flow cytometric analysis (reference value: 0.09%); type: functional
[11] = target: RAC-alpha serine/threonine-protein kinase (Homo sapiens) (UniProt P31749); assay: Inhibition of AKT phosphorylation in human Mahlavu cells at 1 uM after 24 to 72 hrs by Western blot analysis; type: cell-based
[12] = target: RAC-alpha serine/threonine-protein kinase (Homo sapiens) (UniProt P31749); assay: Inhibition of Akt phosphorylation in human HuH7 cells at 1 uM after 72 hrs by Western blot analysis; type: cell-based
[13] = target: RAC-alpha serine/threonine-protein kinase (Homo sapiens) (UniProt P31749); assay: Inhibition of Akt phosphorylation in human Mahlavu cells at 1 uM after 72 hrs by Western blot analysis; type: cell-based

RAC-alpha serine/threonine-protein kinase (Homo sapiens), sequence (P31749 whole entry): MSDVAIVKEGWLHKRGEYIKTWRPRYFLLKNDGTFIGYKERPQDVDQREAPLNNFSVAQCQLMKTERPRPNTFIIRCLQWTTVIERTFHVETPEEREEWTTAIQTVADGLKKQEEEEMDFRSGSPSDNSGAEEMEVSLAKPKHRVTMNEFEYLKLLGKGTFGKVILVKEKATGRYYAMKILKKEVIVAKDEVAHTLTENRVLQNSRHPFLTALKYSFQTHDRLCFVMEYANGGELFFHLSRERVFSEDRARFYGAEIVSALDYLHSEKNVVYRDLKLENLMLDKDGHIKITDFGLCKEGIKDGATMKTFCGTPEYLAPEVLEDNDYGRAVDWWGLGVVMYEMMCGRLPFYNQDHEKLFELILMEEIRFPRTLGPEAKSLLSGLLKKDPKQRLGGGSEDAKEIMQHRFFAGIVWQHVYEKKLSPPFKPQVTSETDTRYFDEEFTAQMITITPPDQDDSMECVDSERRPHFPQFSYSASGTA

Compound	IC50 [1] [nM]	Activity [2] [%]	Activity [3] [%]	viability at 1 µM [4] [%]	Activity [5]	Activity [6] [%]	Activity [7]	IC50 [8] [nM]	Activity [9] [%]	Activity [10] [%]	inhibition [11]	inhibition [12]	inhibition [13]
COc1ccc2c3c(c4cc(OC)c(OC)cc4c2c1)CN1CCCC[C@@H]1C3	16	0.07	24.4	83.4	Active	9.5	Active	16	24.3	0.12	–	–	–
COc1ccc2c3c(c4cc(OC)c(OC)cc4c2c1)CN1CCCCC1C3O (racemic)	17	0	18.1	81.7	Active	11.5	Active	10	17.9	0.04	Active	Active	Active

Source: ChEMBL document CHEMBL4316592, “Synthesis of new derivatives of boehmeriasin A and their biological evaluation in liver cancer” (Eur J Med Chem, 2019)
